The values that follow come from ChEMBL document CHEMBL3526089, “Selective mechanism-based inactivation of CYP3A4 by CYP3cide (PF-04981517) and its utility as an in vitro tool for delineating the relative roles of CYP3A4 versus CYP3A5 in the metabolism of drugs” (Drug Metab Dispos, 2012).

One data set deals with CYP3A5*1/*3. Nature of the data set: Time dependent inhibition of CYP3A5*1/*3 in human liver microsomes assessed as midazolam 1'-hydroxylase activity at 0.56 uM after 10 mins by dilution method. Format: ADME. The following applies: human liver microsomes (CYP3A5*1/*3 genotype), probe midazolam (1'-hydroxylation).
Data set [1] addresses T1, Cytochrome P450 3A4 (Homo sapiens, UniProt P08684). Description: Inhibition of midazolam 1'-hydroxylase activity of human recombinant CYP3A4 harboring human P450 oxidoreductase and b5 assessed as decrease in enzyme activity preincubated for 30 mins by LC-MS/MS analysis. Type of data set: ADME. The procedure, abridged:
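Recombinant CYP3A4 with POR and cytochrome b5 was preincubated with inhibitor at 0.050 µM, with or without NADPH (1.3 mM), for 30 min at 37°C (N=2). The mixture was then diluted 10-fold into the probe substrate (about KM) at 37°C and analysed for metabolite. Results are percent decrease in activity versus control.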

Data set [2] has as its target T1, Cytochrome P450 3A4. Description: Drug metabolism assessed as human recombinant CYP3A4 in presence of human P450 oxidoreductase and b5-mediated (4-(1-methyl-4-((S)-3-(piperidin-1-yl)pyrrolidin-1-yl)-1H-pyrazolo[3,4-d]pyrimidin-3-yl)-5-p-tolyl-1H-pyrazol-1-yl)methanol formation at 10 uM by HPLC-MS analysis in presence of NADPH. Format: ADME. The following applies: recombinant enzyme. An outline of the steps:
(§1)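 Recombinant CYP3A4 or CYP3A5 (50 pmol/ml final) added, without preincubation, to 10 µM CYP3cide with NADPH (final 1 mM) in 100 mM phosphate pH 7.4. Trapping incubations also held 200 µM KCN or 5 mM GSH (final). Incubated 1 h at 37°C, quenched with acetonitrile, dried, reconstituted. Metabolites analysed by LC/Orbitrap ESI-MS.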

Data set [3] concerns the target T2, Cytochrome P450 3A5 (Homo sapiens, UniProt P20815). Description: Drug metabolism assessed as human recombinant CYP3A5 in presence of human P450 oxidoreductase and b5-mediated 1-((3S)-1-(1-methyl-3-(1-methyl-5-p-tolyl-1H-pyrazol-4-yl)-1H-pyrazolo[3,4-d]pyrimidin-4-yl)pyrrolidin-3-yl)-2,3,4,5-tetrahydropyridinium formation at 10 uM by HPLC-MS analysis in presence of KCN and NADPH. The following applies: recombinant enzyme.
Target sequence in this assay (P20815 whole entry, looked up): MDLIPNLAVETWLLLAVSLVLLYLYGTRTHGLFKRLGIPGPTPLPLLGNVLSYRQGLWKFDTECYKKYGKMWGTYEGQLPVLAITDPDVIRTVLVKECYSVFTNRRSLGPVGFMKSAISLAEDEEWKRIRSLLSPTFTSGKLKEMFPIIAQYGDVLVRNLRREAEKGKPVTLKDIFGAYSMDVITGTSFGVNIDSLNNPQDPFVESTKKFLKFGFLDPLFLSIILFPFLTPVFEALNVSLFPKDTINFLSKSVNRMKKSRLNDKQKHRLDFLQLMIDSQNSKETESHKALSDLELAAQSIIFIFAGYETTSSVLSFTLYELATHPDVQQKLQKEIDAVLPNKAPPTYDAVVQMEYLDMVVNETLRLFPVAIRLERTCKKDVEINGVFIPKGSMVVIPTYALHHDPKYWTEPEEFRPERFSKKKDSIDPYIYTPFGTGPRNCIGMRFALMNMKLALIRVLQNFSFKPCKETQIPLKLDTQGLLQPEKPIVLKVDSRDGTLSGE

A further data set relates to CYP3A5*3/*3. Nature of the data set: Inhibition of CYP3A5*3/*3 in human liver microsomes assessed as midazolam 1'-hydroxylase activity at 0.56 uM after 10 mins. Type of data set: ADME. The following applies: liver microsomes (CYP3A5*3/*3 genotype), probe midazolam (1'-hydroxylation). The procedure, abridged: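 Genotyped individual HLMs (0.1 mg/ml) preincubated at 37°C with CYP3cide (0–1.3 μM; 10 min in the two-donor study, 5 min in the 30-donor study), with or without 1.3 mM NADPH (N=3). Mixture diluted 20-fold into 23 μM midazolam for 6 min. 1'-OH-midazolam measured. Readout: % of vehicle/no-NADPH control activity.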

For the next data set, the target named is CYP2C19 (Homo sapiens, UniProt P33261). Nature of the data set: Time dependent inhibition of human CYP2C19 S-mephenytoin 4'-hydroxylase activity assessed as decrease in enzyme activity at 100 uM preincubated for 30 mins by IC25-shift assay. Type of data set: ADME. Particulars: probe S-mephenytoin (4'-hydroxylation); call rule not given here. The procedure, abridged: (§2)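 IC25-shift assay. Pooled HLMs or recombinant CYP3A4/3A5/3A7 were preincubated 30 min at 37°C with CYP3cide, with or without NADPH (1.3 mM) (N=2). Mixture diluted 10-fold into probe substrate (~KM) at 37°C. Metabolites analysed by LC/MS/MS. Readout: % decrease in activity vs control.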

In another data set the target is CYP2D6 (Homo sapiens, UniProt P10635). Nature of the data set: Time dependent inhibition of human CYP2D6 dextromethorphan O-demethylase activity assessed as decrease in enzyme activity at 100 uM preincubated for 30 mins by IC25-shift assay. Type of data set: ADME. Particulars: probe dextromethorphan (O-demethylation). The procedure, abridged:
as §2

The target in data set [4] is T1, Cytochrome P450 3A4. Description: Inhibition of testosterone 6beta-hydroxylase activity of human recombinant CYP3A4 in presence of human P450 oxidoreductase and b5 assessed as decrease in enzyme activity preincubated for 30 mins by LC-MS/MS analysis. Type of data set: ADME.
The target of data set [5] is T2, Cytochrome P450 3A5. Description: Reversible inhibition of midazolam 1'-hydroxylase activity of human recombinant CYP3A5 harboring human P450 oxidoreductase and b5. Type of data set: ADME. The procedure, abridged: (§3)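 Recombinant CYP3A5 expressed in baculovirus, with P450 oxidoreductase and cytochrome b5 (P450:POR:b5 1:13:7). Enzyme at 0.010 mg/ml for midazolam 1'-hydroxylase and 0.020 mg/ml for testosterone 6β-hydroxylase. Each substrate at its experimentally derived KM. IC50 determined in duplicate.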
Target sequence in this assay (P20815 whole entry): as the sequence (P20815 whole entry, looked up) above

Data set [6] has as its target T3, CYP3A (Homo sapiens, UniProt P08684+P20815+P24462+Q9HB55). Description: Reversible inhibition of human CYP3A testosterone 6beta-hydroxylase activity. Format: ADME. The following applies: probe testosterone (6beta-hydroxylation). The procedure, abridged: (§4)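 Reversible IC50 with pooled HLM or recombinant CYP3A7 (with POR and b5), protein 0.010–0.10 mg/ml depending on isoform. Probe substrate at its experimentally derived KM. Metabolite formation measured by LC/MS/MS. IC50 determinations run in duplicate.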

Another data set deals with Cytochrome P450 2D6 (Homo sapiens, UniProt P10635). Description: Reversible inhibition of human CYP2D6 dextromethorphan O-demethylase activity. Type of data set: ADME.
A short description of data set [7]: Fraction unbound in human liver microsomes at 0.8 mg/ml. Format: ADME.
Data set [8] deals with T2, Cytochrome P450 3A5. Nature of the data set: Drug metabolism assessed as human recombinant CYP3A5 in presence of human P450 oxidoreductase and b5-mediated (4-(1-methyl-4-((S)-3-(piperidin-1-yl)pyrrolidin-1-yl)-1H-pyrazolo[3,4-d]pyrimidin-3-yl)-5-p-tolyl-1H-pyrazol-1-yl)methanol formation at 10 uM by HPLC-MS analysis in presence of NADPH. Particulars: recombinant enzyme. Type of data set: ADME. An outline of the steps: as §1
Target sequence in this assay (P20815 whole entry): as the sequence (P20815 whole entry, looked up) above

The target of data set [9] is T4, CYP3A4 (Homo sapiens, UniProt P08684). Description: Time dependent inhibition of testosterone 6beta-hydroxylase activity of human recombinant CYP3A4 in presence of human P450 oxidoreductase and b5 assessed as decrease in enzyme activity at 0.050 uM preincubated for 30 mins by IC25-shift assay. Format: ADME. Particulars: recombinant CYP3A4 with human P450 oxidoreductase and b5, probe testosterone (6beta-hydroxylation). The procedure, abridged:
as §2

Data set [10] deals with T3, CYP3A. Description: Reversible inhibition of human CYP3A felodipine oxidase activity. Format: ADME. Particulars: probe felodipine (oxidation). The procedure, abridged:
as §4

Data set [11] has as its target T2, Cytochrome P450 3A5. Description: Drug metabolism assessed as human recombinant CYP3A5 in presence of human P450 oxidoreductase and b5-mediated 1-((3S)-1-(1-methyl-3-(1-methyl-5-p-tolyl-1H-pyrazol-4-yl)-1H-pyrazolo[3,4-d]pyrimidin-4-yl)pyrrolidin-3-yl)-2,3,4,5-tetrahydropyridinium formation at 10 uM by HPLC-MS analysis in presence of KCN and NADPH. Format: ADME. Particulars: recombinant enzyme. An outline of the steps:
as §1
Target sequence in this assay (P20815 whole entry): as the sequence (P20815 whole entry, looked up) above

Data set [12] has as its target T2, Cytochrome P450 3A5. Nature of the data set: Reversible inhibition of testosterone 6beta-hydroxylase activity of human recombinant CYP3A5 in presence of human P450 oxidoreductase and b5. Format: ADME. The procedure, abridged:
as §3
Target sequence in this assay (P20815 whole entry): as the sequence (P20815 whole entry, looked up) above

Data set [13] concerns the target T4, CYP3A4. Nature of the data set: Irreversible inhibition of human recombinant CYP3A4 harboring human P450 oxidoreductase and b5 assessed as residual midazolam 1'-hydroxylase activity in presence of NADPH relative to control. Format: ADME. Particulars: recombinant CYP3A4 with human P450 oxidoreductase and b5, probe midazolam (1'-hydroxylation).
The nature of data set [14]: Inhibition of CYP3A5*3/*3 in 5 mg/ml of human liver microsomes assessed as midazolam 1'-hydroxylase activity at 13 uM after 10 mins. Type of data set: ADME.

T1 sequence (P08684 whole entry): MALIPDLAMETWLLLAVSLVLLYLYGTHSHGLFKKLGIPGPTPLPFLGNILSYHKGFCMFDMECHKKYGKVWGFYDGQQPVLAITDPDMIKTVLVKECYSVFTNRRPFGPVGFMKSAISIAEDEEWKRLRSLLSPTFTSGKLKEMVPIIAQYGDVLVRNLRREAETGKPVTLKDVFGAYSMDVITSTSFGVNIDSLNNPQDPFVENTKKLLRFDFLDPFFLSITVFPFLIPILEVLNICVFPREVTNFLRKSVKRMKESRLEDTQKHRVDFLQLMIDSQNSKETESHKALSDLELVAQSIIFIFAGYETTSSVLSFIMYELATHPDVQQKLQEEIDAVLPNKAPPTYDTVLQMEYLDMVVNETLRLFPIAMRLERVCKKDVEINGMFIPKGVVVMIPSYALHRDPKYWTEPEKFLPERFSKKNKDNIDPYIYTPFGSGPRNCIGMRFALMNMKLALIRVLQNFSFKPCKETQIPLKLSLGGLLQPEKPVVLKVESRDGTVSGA
T4 sequence (P08684 whole entry): as above
Chain of CYP2C19 (P33261 whole entry): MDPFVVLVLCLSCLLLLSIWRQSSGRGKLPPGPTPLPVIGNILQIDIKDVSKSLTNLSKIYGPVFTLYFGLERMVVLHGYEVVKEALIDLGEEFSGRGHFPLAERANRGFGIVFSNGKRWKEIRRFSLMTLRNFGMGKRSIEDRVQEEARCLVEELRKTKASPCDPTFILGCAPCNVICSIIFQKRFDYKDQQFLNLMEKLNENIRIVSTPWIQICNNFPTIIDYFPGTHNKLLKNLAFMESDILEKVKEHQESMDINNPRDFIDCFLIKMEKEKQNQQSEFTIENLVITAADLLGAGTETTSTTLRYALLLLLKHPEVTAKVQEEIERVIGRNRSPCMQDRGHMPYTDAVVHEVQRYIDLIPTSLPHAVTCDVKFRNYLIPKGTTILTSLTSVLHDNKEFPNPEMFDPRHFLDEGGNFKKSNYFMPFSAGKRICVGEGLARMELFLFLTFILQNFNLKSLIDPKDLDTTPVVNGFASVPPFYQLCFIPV
Chain of Cytochrome P450 2D6 (P10635 whole entry): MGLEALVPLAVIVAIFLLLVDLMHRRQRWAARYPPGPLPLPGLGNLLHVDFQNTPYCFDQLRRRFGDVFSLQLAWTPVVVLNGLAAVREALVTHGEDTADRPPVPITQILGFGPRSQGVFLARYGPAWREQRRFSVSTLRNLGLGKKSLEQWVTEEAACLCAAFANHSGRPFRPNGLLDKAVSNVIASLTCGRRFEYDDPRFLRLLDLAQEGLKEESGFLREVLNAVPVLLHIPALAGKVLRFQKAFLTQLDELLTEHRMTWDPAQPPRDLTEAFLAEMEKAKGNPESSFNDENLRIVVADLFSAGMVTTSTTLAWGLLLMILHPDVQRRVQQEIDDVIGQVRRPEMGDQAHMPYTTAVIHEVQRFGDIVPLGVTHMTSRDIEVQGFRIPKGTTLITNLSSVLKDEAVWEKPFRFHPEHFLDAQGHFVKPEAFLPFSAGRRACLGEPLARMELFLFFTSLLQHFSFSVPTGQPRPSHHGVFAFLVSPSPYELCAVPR
Chain of CYP2D6 (P10635 whole entry): as above

As to `Cc1ccc(-c2c(-c3nn(C)c4ncnc(N5CC[C@H](N6CCCCC6)C5)c34)cnn2C)cc1`, the inhibition at 10 min, 0.56 µM is 0.4% in the data set on CYP3A5*1/*3 and over 85% with CYP3A5*3/*3. Also, the Ki is 120 nM on Cytochrome P450 3A4 [1] and 170 nM on Cytochrome P450 3A4 [4]. Besides, the Drug metabolism result on Cytochrome P450 3A4 [2], at Cytochrome P450 3A5 [3], at Cytochrome P450 3A5 [8] and at Cytochrome P450 3A5 [11] was “metabolite_detected” each time. For the same molecule, the inhibition at 30 min, 100 µM at CYP2C19 came out at 0.79%; at CYP2D6 it was 6%. The IC50 at Cytochrome P450 3A5 [5] turned out to be 17 µM; against CYP3A [6], 1400 nM; against Cytochrome P450 2D6 it was 71 µM; at CYP3A [10], 160 nM; at Cytochrome P450 3A5 [12] it was 71 µM. For the same molecule, the fraction unbound in data set [7] came out at 0.56. Moreover, the inhibition at 30 min, 0.05 µM at CYP3A4 [9] was found to be 74%. Moreover, at CYP3A4 [13], the activity turned out to be 16%. The “inhibition (INH)” value in [14] is “Active”.
